# Assay results published in ChEMBL document CHEMBL2157880, “Synthesis, antimycobacterial and antibacterial activity of ciprofloxacin derivatives containing a N-substituted benzyl moiety” (2012).
# Experiments:
# Format in all cases: functional
# Pseudomonas aeruginosa [1] = assay: Antibacterial activity against Pseudomonas aeruginosa 10-9 after 18 to 24 hrs by NCCLS method
# Outline: (§1)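 Standard NCCLS (M100-S11) MIC testing against Gram-positive and Gram-negative strains. Plates were incubated at 35 °C for 18–24 h. The MIC was read as the lowest concentration giving complete inhibition of visible bacterial growth.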
# [2] = system: Staphylococcus epidermidis; assay: Antibacterial activity against methicillin-sensitive Staphylococcus epidermidis 10-11 after 18 to 24 hrs by NCCLS method; outline: as §1
# Streptococcus pneumoniae [3] = assay: Antibacterial activity against Streptococcus pneumoniae 10-6 after 18 to 24 hrs by NCCLS method; outline: as §1
# Klebsiella pneumoniae [4] = assay: Antibacterial activity against extended spectrum beta-lactamases producing Klebsiella pneumoniae 10-3 after 18 to 24 hrs by NCCLS method; outline: as §1
# Staphylococcus aureus [5] = assay: Antibacterial activity against methicillin-sensitive Staphylococcus aureus 10-13 after 18 to 24 hrs by NCCLS method; outline: as §1
# Staphylococcus aureus [6] = assay: Antibacterial activity against methicillin-resistant Staphylococcus aureus 10-15 after 18 to 24 hrs by NCCLS method
# Outline: (§2)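 Incubated at 35 °C for 18–24 h under NCCLS (M100-S11) standards. MIC was read as the lowest concentration giving complete inhibition of visible bacterial growth.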
# Staphylococcus aureus [7] = assay: Antibacterial activity against methicillin-resistant Staphylococcus aureus 10-13 after 18 to 24 hrs by NCCLS method; outline: as §2
# Staphylococcus aureus [8] = assay: Antibacterial activity against methicillin-sensitive Staphylococcus aureus 10-14 after 18 to 24 hrs by NCCLS method; outline: as §1
# Enterococcus faecalis [9] = assay: Antibacterial activity against Enterococcus faecalis 10-5 after 18 to 24 hrs by NCCLS method; outline: as §1
# Staphylococcus aureus [10] = assay: Antibacterial activity against Staphylococcus aureus ATCC 2592 after 18 to 24 hrs by NCCLS method; outline: as §1
# Enterococcus faecalis [11] = assay: Antibacterial activity against Enterococcus faecalis 10-6 after 18 to 24 hrs by NCCLS method; outline: as §1
# Pseudomonas aeruginosa [12] = assay: Antibacterial activity against Pseudomonas aeruginosa 10-12 after 18 to 24 hrs by NCCLS method; outline: as §1
# Escherichia coli [13] = assay: Antibacterial activity against extended spectrum beta-lactamases producing Escherichia coli 10-4 after 18 to 24 hrs by NCCLS method; outline: as §1
# Klebsiella pneumoniae [14] = assay: Antibacterial activity against Klebsiella pneumoniae 10-2 after 18 to 24 hrs by NCCLS method; outline: as §1
# Pseudomonas aeruginosa [15] = assay: Antibacterial activity against Pseudomonas aeruginosa 10-5 after 18 to 24 hrs by NCCLS method; outline: as §1
# Escherichia coli [16] = assay: Antibacterial activity against extended spectrum beta-lactamases producing Escherichia coli 10-2 after 18 to 24 hrs by NCCLS method; outline: as §1
# Streptococcus pneumoniae [17] = assay: Antibacterial activity against Streptococcus pneumoniae 10-1 after 18 to 24 hrs by NCCLS method; outline: as §1
# Escherichia coli [18] = assay: Antibacterial activity against Escherichia coli 10-2 after 18 to 24 hrs by NCCLS method; outline: as §1
# Pseudomonas aeruginosa [19] = assay: Antibacterial activity against Pseudomonas aeruginosa 10-18 after 18 to 24 hrs by NCCLS method; outline: as §1
# Staphylococcus aureus [20] = assay: Antibacterial activity against methicillin-sensitive Staphylococcus aureus 10-11 after 18 to 24 hrs by NCCLS method; outline: as §1
# Enterococcus faecalis [21] = assay: Antibacterial activity against Enterococcus faecalis 10-7 after 18 to 24 hrs by NCCLS method; outline: as §1
# [22] = system: Staphylococcus epidermidis; assay: Antibacterial activity against methicillin-resistant Staphylococcus epidermidis 10-10 after 18 to 24 hrs by NCCLS method; outline: as §2
# Klebsiella pneumoniae [23] = assay: Antibacterial activity against extended spectrum beta-lactamases producing Klebsiella pneumoniae 10-2 after 18 to 24 hrs by NCCLS method; outline: as §1
# Klebsiella pneumoniae [24] = assay: Antibacterial activity against Klebsiella pneumoniae 10-3 after 18 to 24 hrs by NCCLS method; outline: as §1
# Staphylococcus aureus [25] = assay: Antibacterial activity against methicillin-resistant Staphylococcus aureus 10-11 after 18 to 24 hrs by NCCLS method; outline: as §2
# Enterococcus faecium [26] = assay: Antibacterial activity against Enterococcus faecium 10-9 after 18 to 24 hrs by NCCLS method; outline: as §1
# [27] = system: Staphylococcus epidermidis; assay: Antibacterial activity against methicillin-sensitive Staphylococcus epidermidis 10-15 after 18 to 24 hrs by NCCLS method; outline: as §2
# Pseudomonas aeruginosa [28] = assay: Antibacterial activity against Pseudomonas aeruginosa 10-15 after 18 to 24 hrs by NCCLS method; outline: as §1
# Escherichia coli [29] = assay: Antibacterial activity against extended spectrum beta-lactamases producing Escherichia coli 10-3 after 18 to 24 hrs by NCCLS method; outline: as §1
# Pseudomonas aeruginosa [30] = assay: Antibacterial activity against Pseudomonas aeruginosa 10-20 after 18 to 24 hrs by NCCLS method; outline: as §1
# Klebsiella pneumoniae [31] = assay: Antibacterial activity against Klebsiella pneumoniae 10-4 after 18 to 24 hrs by NCCLS method; outline: as §1
# Escherichia coli [32] = assay: Antibacterial activity against Escherichia coli ATCC 25922 after 18 to 24 hrs by NCCLS method; outline: as §1
# [33] = system: Staphylococcus epidermidis; assay: Antibacterial activity against methicillin-resistant Staphylococcus epidermidis 10-13 after 18 to 24 hrs by NCCLS method; outline: as §2
# Escherichia coli [34] = assay: Antibacterial activity against Escherichia coli 10-3 after 18 to 24 hrs by NCCLS method; outline: as §1
# Klebsiella pneumoniae [35] = assay: Antibacterial activity against extended spectrum beta-lactamases producing Klebsiella pneumoniae 10-1 after 18 to 24 hrs by NCCLS method; outline: as §1
# Enterococcus faecium [36] = assay: Antibacterial activity against Enterococcus faecium 10-6 after 18 to 24 hrs by NCCLS method; outline: as §1
# [37] = system: Mycobacterium tuberculosis; assay: Antimycobacterial activity against Mycobacterium tuberculosis H37Rv ATCC 27294 by microplate alamar blue assay
# Outline: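 Microplate Alamar Blue fluorescence assay on strain H37Rv ATCC 27294. MIC was the lowest concentration cutting fluorescence by ≥90% against the mean of replicate bacterium-only controls.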
# Escherichia coli [38] = assay: Antibacterial activity against Escherichia coli 10-1 after 18 to 24 hrs by NCCLS method; outline: as §1
smiles,measurement,setting,value
COc1cc(Br)c(CN2CCN(c3cc4c(cc3F)c(=O)c(C(=O)O)cn4C3CC3)CC2)cc1OC,MIC,Pseudomonas aeruginosa [1],8 µg/mL
same,MIC,[2],8 µg/mL
same,MIC,Streptococcus pneumoniae [3],> 128 µg/mL
same,MIC,Klebsiella pneumoniae [4],> 128 µg/mL
same,MIC,Staphylococcus aureus [5],4 µg/mL
same,MIC,Staphylococcus aureus [6],32 µg/mL
same,MIC,Staphylococcus aureus [7],32 µg/mL
same,MIC,Staphylococcus aureus [8],4 µg/mL
same,MIC,Enterococcus faecalis [9],> 128 µg/mL
same,MIC,Staphylococcus aureus [10],2 µg/mL
same,MIC,Enterococcus faecalis [11],> 128 µg/mL
same,MIC,Pseudomonas aeruginosa [12],8 µg/mL
same,MIC,Escherichia coli [13],> 128 µg/mL
same,MIC,Klebsiella pneumoniae [14],> 128 µg/mL
same,MIC,Pseudomonas aeruginosa [15],8 µg/mL
same,MIC,Escherichia coli [16],> 128 µg/mL
same,MIC,Streptococcus pneumoniae [17],8 µg/mL
same,MIC,Escherichia coli [18],> 128 µg/mL
same,MIC,Pseudomonas aeruginosa [19],8 µg/mL
same,MIC,Staphylococcus aureus [20],4 µg/mL
same,MIC,Enterococcus faecalis [21],> 128 µg/mL
same,MIC,[22],> 128 µg/mL
same,MIC,Klebsiella pneumoniae [23],> 128 µg/mL
same,MIC,Klebsiella pneumoniae [24],8 µg/mL
same,MIC,Staphylococcus aureus [25],32 µg/mL
same,MIC,Enterococcus faecium [26],> 128 µg/mL
same,MIC,[27],> 128 µg/mL
same,MIC,Pseudomonas aeruginosa [28],16 µg/mL
same,MIC,Escherichia coli [29],> 128 µg/mL
same,MIC,Pseudomonas aeruginosa [30],16 µg/mL
same,MIC,Klebsiella pneumoniae [31],> 128 µg/mL
same,MIC,Escherichia coli [32],0.25 µg/mL
same,MIC,[33],32 µg/mL
same,MIC,Escherichia coli [34],> 128 µg/mL
same,MIC,Klebsiella pneumoniae [35],> 128 µg/mL
same,MIC,Enterococcus faecium [36],8 µg/mL
same,MIC,[37],> 32 µg/mL
same,MIC,Escherichia coli [38],> 128 µg/mL
